NR2E3 ag-1 – activates human photoreceptor nuclear receptor NR2E3; inhibition of corepressor binding, % at 4.78 µM; GST-NR2E3/biotin-RetCOR TR-FRET, 1536-well; 0.12% of 320,000 active; Q9Y5X4; AID 2300;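 active means percent inhibition above the cutoff of mean plus 3 SD of all tested compounds, set per screening campaign, cut at about 20% in these data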;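 further: 0% = DMSO wells and 100% = biotin wells as full block of FRET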
Target sequence (Q9Y5X4 whole entry, looked up): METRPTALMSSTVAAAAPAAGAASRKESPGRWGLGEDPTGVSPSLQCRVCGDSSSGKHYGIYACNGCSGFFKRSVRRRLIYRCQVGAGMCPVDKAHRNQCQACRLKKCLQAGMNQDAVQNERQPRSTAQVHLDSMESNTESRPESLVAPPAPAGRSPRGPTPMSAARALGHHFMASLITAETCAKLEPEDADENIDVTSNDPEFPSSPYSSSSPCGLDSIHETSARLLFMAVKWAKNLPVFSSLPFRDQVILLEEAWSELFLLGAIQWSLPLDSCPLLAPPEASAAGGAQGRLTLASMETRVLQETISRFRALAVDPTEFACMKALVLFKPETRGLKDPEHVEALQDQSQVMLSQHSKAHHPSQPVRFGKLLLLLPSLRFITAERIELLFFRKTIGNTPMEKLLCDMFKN
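Assay system: NR2E3–RetCOR corepressor complex. Quantity: 1.35 nM GST-NR2E3. Buffer or medium: pH 7.5 Tris-based buffer. Reagent: biotinylated RetCOR corepressor at 7 nM final. Schedule: 5 h at 4 °C. Detection: TR-FRET, emission read at 617 and 671 nm. Replicates: one well per compound, singlicate testing.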
NR2E3 ag-2 – activates human NR2E3 receptor; inhibition of corepressor binding, % at 3.98 µM; CHO-S Gal4-NCOR/VP16-NR2E3 two-hybrid, luciferase; AID 602229; 0.35% of 360,000 active;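 active means inhibition above the mean of all tested compounds plus 3 SD, cut at about 70% in these data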;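 further: 0% = DMSO with NR2E3 transfected cells and 100% = cells lacking NR2E3 construct; higher means lower luciferase signal from less NR2E3 corepressor binding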
PG9 Ab binder – small molecules binding HIV-1 gp120 antibody PG9; TR-FRET gp120-PG9 antibody binding; inhibition, % at 6.7 µM; 0.43% of 360,000 active; AID 624416; in the data active means inhibition above about 8.5%
NR1D1 modulator – modulates human Rev-erb alpha binding to DNA | P20393 | Rev-erbα–FITC-DNA binding, fluorescence polarization, 90 min | activity, % at 10 µM | 0.79% of 370,000 active | AID 1259318;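 active means activity above about 14%, limit read from the data; passing the limit was not always enough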;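 further: 0% = DMSO wells with 35 nM protein and 100% = DMSO wells with 750 nM protein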
PG9 binder conf – confirmation of small molecules binding HIV-1 gp120 antibody PG9. shares compounds with PG9 Ab binder. TR-FRET PG9 antibody binding, biochemical. inhibition, % at 6.7 µM. 90% of 1,500 active; in the data active means inhibition above about 9%
PGV04 Ab binding – PGV04 control antibody binding, counter-screen; AID 651604; TR-FRET PGV04 antibody-gp120 binding, biochemical; shares compounds with PG9 Ab binder; inhibition, % at 6.7 µM; 95% of 1,500 active; in the data active means inhibition above about 9.5%
PG9 bind DR – PG9 antibody binding, dose response; 95 tested, under 10 active; IC50, µM; TR-FRET PG9 antibody-gp120 binding inhibition; shares compounds with PG9 Ab binder; AID 651848; in the data active means IC50 below about 10 µM
PGV04 DR counter – PGV04 binding, dose response counter-screen | IC50, µM | 20% of 95 active | AID 651937 | shares compounds with PG9 Ab binder | TR-FRET binding to control antibody PGV04
PG126 binding DR – PG126 binding, dose response counter-screen | shares compounds with PG9 Ab binder | TR-FRET binding to antibody PG126, counterscreen | IC50, µM | 20% of 95 active
Numbers without * were called inactive. A selection: hits, their analogues and other compounds. The true share with any hit is near 1.5%. Unless noted, no stated cut-off is given here; in the data, active means IC50 below about 9 µM; inactive means the rest.

What do the screens show for `CCn1cc(CNC(=O)c2cc(COc3ccc(F)cc3Cl)on2)cn1`?
NR2E3 ag-1: 3; NR2E3 ag-2: -1; PG9 Ab binder: -2; NR1D1 modulator: 4

Results for Cc1ccc(NC(=O)Cn2cc(C(=O)C3CC3)c3ccccc32)cc1 ?
NR2E3 ag-1: 0; NR2E3 ag-2: 1; PG9 Ab binder: 10*; NR1D1 modulator: 1; PG9 binder conf: 8; PGV04 Ab binding: 11*

Results for CCOc1ccc(NC(=O)Nc2nc3ccc(S(C)(=O)=O)cc3s2)cc1 ?
NR2E3 ag-2: -7; PG9 Ab binder: 14*; NR1D1 modulator: 10; PG9 binder conf: 19*; PGV04 Ab binding: 22*

What do the screens show for `COc1ccccc1CCn1cnc(-c2cccc(F)c2)c1CC(C)C`?
PG9 Ab binder: -1; NR1D1 modulator: 5

Results for Cc1cccc(NC(=O)c2cnn3ccccc23)c1C ?
NR2E3 ag-1: -1; NR2E3 ag-2: -80; PG9 Ab binder: 11*; NR1D1 modulator: -3; PG9 binder conf: 1; PGV04 Ab binding: 4

How did O=C(CN(C(=O)OCC1c2ccccc2-c2ccccc21)[C@@H](Cc1ccccc1)C(=O)O)OCc1ccc(C(=O)NCc2ccccc2)cc1 do in these assays?
NR1D1 modulator: 7

How did Cc1ccc(OCCN2CCC2(C)C(=O)NCc2cccc3ccccc23)cc1 (stereo not given) do in these assays?
NR2E3 ag-2: -28; PG9 Ab binder: -1; NR1D1 modulator: -1

Results for N#C/C(=C\c1ccc(N2CCOCC2)o1)C(=O)NCCc1ccccc1 ?
NR2E3 ag-1: 2; NR2E3 ag-2: 1; PG9 Ab binder: -13; NR1D1 modulator: 7

Results for Cc1cc(NC(=O)c2ccc(NS(=O)(=O)c3ccccc3)cc2)no1 ?
NR1D1 modulator: -4

How did COC(=O)Cc1csc(Nc2ccc(F)c(Cl)c2)n1 do in these assays?
NR2E3 ag-1: -3; NR2E3 ag-2: -4; PG9 Ab binder: -1; NR1D1 modulator: 1

How did CCCC[n+]1ccn(-c2nc3ccccc3nc2[N-]S(=O)(=O)c2ccc(Cl)cc2)c1 do in these assays?
NR2E3 ag-1: 1; NR2E3 ag-2: 5; PG9 Ab binder: 17*; NR1D1 modulator: 20; PG9 binder conf: 28*; PGV04 Ab binding: 34*

How did O=C(CCc1nc2ccccc2c(=O)[nH]1)OCc1ccc(-c2ccccc2)cc1 do in these assays?
NR2E3 ag-1: 0; NR2E3 ag-2: -19; PG9 Ab binder: 9.3*; NR1D1 modulator: 16; PG9 binder conf: 17*; PGV04 Ab binding: 24*

Results for Cc1onc(-c2ccccc2Cl)c1C(=O)Nc1nnc(-c2ccc(Cl)cc2Cl)s1 ?
NR2E3 ag-1: 1; NR2E3 ag-2: -27; PG9 Ab binder: 15*; NR1D1 modulator: -1; PG9 binder conf: 39*; PGV04 Ab binding: 55*

What do the screens show for `COC(=O)c1ccc(Oc2nc(SC)nc(N(C)C)n2)cc1`?
NR2E3 ag-1: 2; NR2E3 ag-2: -14; PG9 Ab binder: 0; NR1D1 modulator: -2

What do the screens show for `Cn1c(CNC(=O)C2CCCCC2)cc2cc(Cl)ccc21`?
NR2E3 ag-1: 7; NR2E3 ag-2: -30; PG9 Ab binder: 19*; NR1D1 modulator: 5; PG9 binder conf: 22*; PGV04 Ab binding: 34*

Results for Cc1nc(C)n(CC(=O)N2CCCC(C(=O)c3ccc(C(F)(F)F)cc3)C2)n1 (stereo not given) ?
NR2E3 ag-1: 4; NR2E3 ag-2: 1; PG9 Ab binder: -3; NR1D1 modulator: -2

Results for COC(=O)c1ccccc1NC(=O)COc1ccc2c(c1)OCO2 ?
NR2E3 ag-1: 5; NR2E3 ag-2: -23; PG9 Ab binder: 9.2*; NR1D1 modulator: 11; PG9 binder conf: 6; PGV04 Ab binding: 7

What do the screens show for `O=S(=O)(c1cccc(S(=O)(=O)N2CCCC2)c1)N1CCCCC1`?
NR2E3 ag-1: 5; NR2E3 ag-2: -16; PG9 Ab binder: -1; NR1D1 modulator: -4

Results for NC(=O)NC(=O)COC(=O)c1sc2ccccc2c1Cl ?
NR2E3 ag-1: 2; NR2E3 ag-2: -28; PG9 Ab binder: -4; NR1D1 modulator: 10

How did CCOC(=O)[C@]12CCCC3=C1N(CCC3)C(=O)[C@@H](CC(=O)N1CCCC1)C2 do in these assays?
NR1D1 modulator: 8

What do the screens show for `CCOC(=O)C1=C(C)OC(N)=C(C#N)C1c1ccc(C)s1` (stereo not given)?
NR2E3 ag-1: -1; NR2E3 ag-2: -23; PG9 Ab binder: -2; NR1D1 modulator: -8

Results for CCn1c(=S)[nH]c2scc(-c3cccs3)c2c1=O ?
NR2E3 ag-2: -6; PG9 Ab binder: 11*; NR1D1 modulator: -6; PG9 binder conf: 6; PGV04 Ab binding: 11*

What do the screens show for `CC(=O)OC1CC(C)(C)N(OC(=O)c2ccc(N)cc2)C(C)(C)C1`?
NR2E3 ag-1: -1; NR2E3 ag-2: -23; PG9 Ab binder: 29*; NR1D1 modulator: 0; PG9 binder conf: 32*; PGV04 Ab binding: 43*

What do the screens show for `CC1Cc2ccccc2N1C(=O)COC(=O)c1ccc(N(C)C)cc1` (stereo not given)?
NR2E3 ag-1: 1; NR2E3 ag-2: -14; PG9 Ab binder: 12*; NR1D1 modulator: 6; PG9 binder conf: 13*; PGV04 Ab binding: 16*

How did CC(=O)Nc1ccc(C(=O)Nc2nnc(CCc3ccccc3)s2)cc1 do in these assays?
NR2E3 ag-1: 1; NR2E3 ag-2: -3; PG9 Ab binder: 25*; NR1D1 modulator: 13; PG9 binder conf: 15*; PGV04 Ab binding: 24*

What do the screens show for `O=C(O)C1CCC(Cn2c(SCc3cc(=O)n4cc(Br)ccc4n3)nc3ccsc3c2=O)CC1` (stereo not given)?
NR2E3 ag-1: 6; NR2E3 ag-2: 2; PG9 Ab binder: 22*; NR1D1 modulator: 8; PG9 binder conf: 30*; PGV04 Ab binding: 50*

How did S=c1[nH]nc(-c2cccc(Br)c2)o1 do in these assays?
NR2E3 ag-1: 13; NR2E3 ag-2: -12; PG9 Ab binder: 27*; NR1D1 modulator: -6; PG9 binder conf: 28*; PGV04 Ab binding: 39*

Results for COCCCn1c(=O)/c(=C\c2ccc(OC(F)F)c(OC)c2)s/c1=C(/C#N)C(N)=O ?
NR2E3 ag-1: 7; NR2E3 ag-2: 0; PG9 Ab binder: 14*; NR1D1 modulator: 2; PG9 binder conf: 36*; PGV04 Ab binding: 39*

Results for COc1cccc(OC)c1OCCCCc1c(C)n[nH]c1C ?
NR2E3 ag-1: 1; NR2E3 ag-2: -2; PG9 Ab binder: 0; NR1D1 modulator: 3

Results for COc1ccc2c(C)cc(=S)[nH]c2c1 ?
NR2E3 ag-2: -11; PG9 Ab binder: 19*; NR1D1 modulator: -3; PG9 binder conf: 8.6*; PGV04 Ab binding: 9.5*

Bioassay records from PubChem.
